Source: PubChem BioAssay (Sanford-Burnham Center for Chemical Genomics)
EBI2 antag – EBI2 receptor antagonists, beta-arrestin recruitment, primary screen, cell-based, luminescence, 7a,25-OHC stimulation, uHTS; 7a,25-OHC stimulated; AID 651636, 2012; G-protein coupled receptor 183 (Homo sapiens), P32249; inhibition, % at 5 µM; actives 0.81% (n = 360,000); in the data active means inhibition above about 38%;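 further: enzyme fragment complementation signal reports receptor beta-arrestin coupling in cells; 0% = agonist plus DMSO wells and 100% = wells without agonist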
APJ agonist – agonists of human apelin receptor APJ, primary screen, CHO-K1 cells, PathHunter beta-arrestin, luminescence. 0% DMSO wells, 100% apelin. activation, % at 20 µM. actives 0.11% (n = 330,000);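 active means activation more than six SD over the plate average, tested at 20 µM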;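 further: 0% = DMSO alone and 100% = apelin-13 at 10 nM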
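Material: engineered CHO-K1 APJ arrestin reporter cells; amount: 1000 CHO-K1 reporter cells seeded per well; incubation: compound stimulation 90 min at 25 °C, detection 60 min; signal: luminescent beta-gal fragment complementation, chemiluminescent substrate; read-out basis: APJ agonist activity; controls: DMSO-only wells as negative, 10 nM Apelin-13 as positive control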
CCR6 antagonist – CCR6 receptor antagonists, primary screen, cell-based, CHO-K1, luminescence, beta-arrestin, uHTS; inhibition, % at 20 µM; CHO-K1 CCR6 PathHunter beta-arrestin, CCL20-stimulated; C-C chemokine receptor type 6 (Homo sapiens), P51684; AID 493098, 2011; actives 0.49% (n = 340,000);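 active means compounds whose inhibition of the agonist-driven luminescence signal at 20 µM reaches about 50%, limit read from the data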;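 further: cells stimulated with CCL20 at 14 nM final; plate controls were DMSO with CCL20 for no effect and DMSO without agonist for full effect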
Target sequence (P51684 whole entry, looked up): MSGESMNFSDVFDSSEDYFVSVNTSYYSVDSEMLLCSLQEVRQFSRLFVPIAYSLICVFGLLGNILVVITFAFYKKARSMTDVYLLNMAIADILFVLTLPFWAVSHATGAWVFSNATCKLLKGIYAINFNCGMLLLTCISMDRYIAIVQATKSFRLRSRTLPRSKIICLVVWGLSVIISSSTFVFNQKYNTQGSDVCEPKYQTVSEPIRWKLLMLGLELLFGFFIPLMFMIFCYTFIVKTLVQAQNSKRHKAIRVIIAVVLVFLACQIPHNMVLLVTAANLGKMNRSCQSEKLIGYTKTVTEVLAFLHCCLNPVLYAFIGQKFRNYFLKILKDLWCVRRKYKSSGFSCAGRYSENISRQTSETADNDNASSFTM
APJ antag – antagonists of human apelin receptor APJ, primary screen, CHO-K1 cells, beta-arrestin complementation, luminescence; inhibition, % at 20 µM; actives 0.32% (n = 330,000); AID 2521, 2010;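 active means inhibition above about 40% at 20 µM, limit read from the data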;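 further: cells challenged with 10 nM apelin-13 agonist together with compound; plate controls were apelin-13 plus DMSO wells for no effect and DMSO wells lacking apelin-13 for full effect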
CXCR6 block – CXCR6 receptor inhibitors, primary screen, cell-based, beta-arrestin, luminescence, CHO-K1 PathHunter, 1536-well | C-X-C chemokine receptor type 6 (Homo sapiens), O00574 | inhibition, % at 20 µM | actives 0.36% (n = 360,000); in the data active means inhibition above about 34%, passing the limit was not always enough;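 further: antagonist mode with CXCL16 agonist at 10 nM final; 0% = 10 nM CXCL16 with DMSO and 100% = unstimulated wells without agonist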
Target sequence (O00574 whole entry, looked up): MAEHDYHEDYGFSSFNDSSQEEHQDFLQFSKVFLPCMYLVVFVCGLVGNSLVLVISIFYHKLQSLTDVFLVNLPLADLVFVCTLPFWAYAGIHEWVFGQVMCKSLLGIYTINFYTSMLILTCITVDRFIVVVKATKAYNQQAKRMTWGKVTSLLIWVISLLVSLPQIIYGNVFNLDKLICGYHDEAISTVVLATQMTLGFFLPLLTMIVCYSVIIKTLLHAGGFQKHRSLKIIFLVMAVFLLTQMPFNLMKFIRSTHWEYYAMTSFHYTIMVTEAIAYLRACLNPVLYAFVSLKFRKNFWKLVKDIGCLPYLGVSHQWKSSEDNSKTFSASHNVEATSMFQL
EBI2 conf – EBI2 antagonist hit retest, beta-arrestin, confirmation, cell-based, single concentration, luminescence, 7a,25-OHC stimulation. inhibition, % at 5 µM. actives 29% (n = 2,400). 7a,25-OHC antagonism. shares compounds with EBI2 antag;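 active means inhibition of at least 50%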
EBI2 ag – EBI2 agonist activity of antagonist hits, confirmation, counter-screen for EBI2 antagonist project, cell-based, single concentration, agonist mode, luminescence. shares compounds with EBI2 antag. EBI2-expressing cells, 60 min; 0% vehicle, 100% 7α,25-dihydroxycholesterol control. activation, % at 5 µM. 2,400 tested, under 10 active. AID 652000, 2013;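 active means activation of at least 50%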
bGal counter – E. coli beta-galactosidase enzyme inhibition, confirmation, counter-screen for EBI2 antagonist project, biochemical, luminescence, single concentration | shares compounds with EBI2 antag | purified beta-galactosidase, luminescent Galacton Star, 15 min | inhibition, % at 5 µM | actives 1% (n = 2,400) | AID 652176, 2013;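 active means replicate-average signal at least 3 plate SD below neutral wells, shown as high inhibition, flagging enzyme-inhibiting false positives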;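 further: 0% = DMSO wells with enzyme and 100% = wells lacking enzyme; higher means stronger loss of beta-gal luminescence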
* marks the source's active call; other numbers are inactive results; / = no result given. Only some compounds are listed: those with a hit (about 1.5% of all), similar ones and a draw of the others.

SMILES | EBI2 antag | APJ agonist | CCR6 antagonist | APJ antag | CXCR6 block | EBI2 conf | EBI2 ag | bGal counter
O=C(c1nc2ccc(Cl)cn2c1CNCC[C@@H]1C[C@@H]2C=C[C@H]1C2)N1CCCCCCC1 | 61* | -4 | 4 | 9 | -6 | 42 | 0 | 2
Cc1cc(Cl)cc(C)c1OCC(=O)N1CCN(c2ncccn2)CC1 | 76* | -1 | 3 | -1 | 5 | 42 | -1 | -16
Cc1ccc(S(=O)(=O)N2CCN(C(=O)c3ccc4ccccc4n3)CC2)c(C)c1 | 55* | -2 | 2 | -13 | 3 | 45 | 1 | 7
O=c1[nH]nc(CNc2ccc(OC(F)(F)F)cc2)c2ccccc12 | 52* | -1 | 21 | 23 | 0 | 29 | -1 | -7
Cc1ccc([N+](=O)[O-])cc1N(CC(=O)Nc1ccc(S(=O)(=O)Nc2cccc(C(F)(F)F)c2)cc1)S(C)(=O)=O | 84* | 0 | 5 | -15 | -9 | 65* | 1 | 4
CCOc1ccc(CCN2C(=S)N([C@@H](CC(C)C)CN3CCCC3CN3C(=S)NC[C@@H]3CC(C)C)C[C@@H]2Cc2ccc(O)cc2)cc1 (stereo not given in full) | 27 | / | 13 | / | 1 | / | / | /
COc1cc(F)cc(C2=CC(=O)C[C@H](c3ccc(F)cc3)C2)c1 | 52* | -4 | 19 | 14 | -1 | 40 | -2 | -8
O=C(c1cc2ccccc2o1)N1CCCC1 | -5 | -1 | 14 | 1 | 3 | / | / | /
CCN(CC)S(=O)(=O)c1cccc(-c2nnc(SCCOc3ccccc3C)o2)c1 | 50* | -7 | 18 | 12 | 0 | 35 | 0 | -1
O=S(=O)(c1ccc(Oc2ccc(Cl)cc2)nc1)N1CCOCC1 | 52* | 5 | -4 | -9 | -7 | 27 | 0 | -6
Cc1nc(N2CCN(C(=O)COc3ccccc3)CC2)c2c(C)c(C)sc2n1 | 51* | 2 | 7 | 7 | -8 | 28 | -1 | -6
CCOc1cc(N2CCOCC2)c(OCC)cc1NC(=O)COC(=O)c1cccc2ccccc12 | 55* | 2 | -3 | 4 | 7 | 42 | 0 | -22
Cc1ccc(S(=O)(=O)N2C(=O)CCC2C(=O)O/N=C(\N)c2ccccc2)cc1 (stereo not given) | 5 | 12 | -6 | -37 | -3 | / | / | /
Cc1c(C(=O)Nc2ccc3c4c(cccc24)CC3)cccc1[N+](=O)[O-] | -7 | -3 | 9 | -5 | 2 | / | / | /
CSc1ccc(C(=O)C2CCCN(C(=O)c3ccsc3)C2)cc1 (stereo not given) | -14 | -2 | 12 | -13 | -2 | / | / | /
COc1cc2c(cc1OC)C(c1ccc(-c3ccc(Cl)cc3Cl)o1)=NCC2 | 74* | -1 | -1 | -5 | -3 | 66* | -1 | -17
CC1(C(=O)Nc2cccc(C#N)c2)CCN1C(=O)C1(c2ccccc2)CC1 (stereo not given) | -6 | / | / | / | 6 | / | / | /
COc1cccc(Nc2nc(C(N)Cc3ccc(Cl)cc3)cs2)n1 (stereo not given) | -14 | / | / | / | -11 | / | / | /
Cc1ccc(S(=O)(=O)N2Cc3ccccc3CC2C(N)=O)cc1 (stereo not given) | -10 | / | / | / | 0 | / | / | /
Cc1noc(-c2ccccc2)c1NC(=O)Nc1ccc2nc([C@H]3C[C@H](O)[C@@H](CO)O3)[nH]c2c1 | -2 | / | / | / | 13 | / | / | /
Cc1cccc(C)c1C(O)c1ncc(-c2cccc(F)c2)[nH]1 (stereo not given) | -1 | / | / | / | -2 | / | / | /
Cc1ccc(C(=O)Cn2c(C(=O)/C=C/c3ccccc3)nc3ccccc32)cc1 | 48* | 2 | 22 | 8 | 17 | 36 | 0 | 7
CC(C)C1CCN(C(=O)C2CCC(=O)N(CCc3ccc(Cl)cc3)C2)CC1 (stereo not given) | 79* | -2 | 5 | -3 | -9 | 50* | 0 | 12
Cc1nn(-c2nc3ccccc3[nH]2)c(=O)c2ccccc12 | 2 | / | 3 | / | 7 | / | / | /
CCOC(=O)c1sc2nc(OCc3cccnc3)cc(C)c2c1N | 5 | / | / | / | 10 | / | / | /
SMILES | EBI2 antag | APJ agonist | CCR6 antagonist | APJ antag | CXCR6 block | EBI2 conf | EBI2 ag | bGal counter
COC(=O)[C@@]12C[C@@H](CC(=O)NCc3ccc(C)o3)C(=O)N(Cc3ccc4c(c3)OCO4)C1=CCC(C)(C)C2 | 10 | / | / | / | / | / | / | /
CC(C)c1ccc(C(=O)NCc2ccc(Cl)cc2)cc1 | 61* | -3 | 16 | 5 | 2 | 33 | 0 | -10
CCOC(=O)N1CCN(C(=O)c2cc3cc(C)ccc3[nH]2)CC1 | 88* | -3 | -14 | -5 | 6 | 67* | 0 | 7
N#CC(=C1CCCC1)c1nc(-c2ccccc2)cs1 | 40 | 0 | 2 | -15 | 4 | / | / | /
O=[N+]([O-])/C=C/c1cn(Cc2ccccc2)c2ccccc12 | -26 | -3 | 32 | 19 | 14 | / | / | /
COc1ccc(-c2cc3nc(-c4ccccc4)cc(N4CCC(O)CC4)n3n2)cc1 | 64* | 6 | -12 | -3 | -9 | 56* | 0 | -23
COc1ccc(N2C(=O)c3ccccc3NC(=O)C2C(=O)NCCc2ccccc2F)cc1 (stereo not given) | -3 | / | / | / | / | / | / | /
CCOC(=O)C1CCCN(C2=NC(=O)/C(=C/c3ccc(OC)cc3)S2)C1 (stereo not given) | 61* | -3 | 8 | -2 | 4 | 38 | 1 | -2
Cc1ccccc1OCC(=O)NNC(=O)C1CCN(c2ncnc3sc(C)c(C)c23)CC1 | 50* | 4 | -9 | -14 | -13 | 20 | 1 | 6
COc1ccc2sc(-c3ccccc3OC)c(-c3ccc(SC)cc3)c2c1 | 16 | / | / | / | 8 | / | / | /
COC(=O)CCSc1cc(NCCOC(C)=O)c([N+](=O)[O-])c2nonc12 | 2 | -3 | 33 | 21 | 27 | / | / | /
Cc1ccc(N(C)C(=O)N2CCN(S(=O)(=O)c3ccc4ccccc4c3)CC2)cc1 | 45* | -5 | -11 | -4 | -8 | 21 | 0 | 7
Cc1ccc(CN2CCC(c3cc(-c4ccc(Cl)cc4)n[nH]3)CC2)cc1 | 65* | 2 | 21 | -26 | 1 | 40 | 2 | 5
COc1ccc(CCNC(=O)c2cnc3ccccc3n2)cc1 | -3 | -1 | 16 | 0 | -3 | / | / | /
